According to ChEMBL document CHEMBL4480456, “Potentially Cardiotoxic Diterpenoid Alkaloids from the Roots of Aconitum carmichaelii” (J Nat Prod, 2019):

Assays:
[1] = tested on: H9c2; assay: Cytotoxicity against rat H9c2 cells assessed as reduction in cell viability after 24 hrs by MTT assay; type: cell-based; settings: H9c2, 24 h
Summary of the method: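 H9c2 cells cultured in DMEM with 10% FBS, penicillin/streptomycin/glutamine at 37 °C, 5% CO2. Seeded 1 × 10^5 cells/well, grown 24 h, then exposed to compounds for 24 h. The compounds came from 80 mM DMSO stocks diluted in complete medium to a series of concentrations. MTT added for 4 h, formazan dissolved in DMSO, OD read at 490 nm. Inhibition % taken against a cell-free medium blank. At least three experiments.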

[2] = tested on: H9c2; assay: Disruption of mitochondrial membrane potential in rat H9c2 cells at 40 uM after 24 hrs by rhodamine 123 staining-based assay; type: ADME, cell-based; settings: h9c2, 24 h
Summary of the method: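 H9c2 cells in imaging plates exposed 24 h, PBS-washed and stained 30 min with rhodamine 123. Then fixed in 4% paraformaldehyde 15 min and counterstained with DAPI 20 min. Rh123 intensity quantified by high-content imaging on In Cell Analyzer 6000. Means ± SD, three independent experiments.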

[3] = tested on: H9c2; assay: Induction of apoptosis in rat H9c2 cells at 40 uM after 24 hrs by DAPI/annexin V-FITC/PI double staining-based assay; type: cell-based; settings: h9c2, 24 h
Summary of the method: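 H9c2 cells in imaging plates exposed 24 h, PBS-washed, stained 30 min with annexin V-FITC and PI. Then fixed in 4% paraformaldehyde 15 min and DAPI-labelled 20 min. High-content imaging on In Cell Analyzer 6000 quantified nuclear size and annexin V-FITC and PI intensities. Means ± SD, three independent experiments.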

[4] = tested on: H9c2; assay: Induction of membrane potential in rat H9c2 cells after 50 to 650 secs by FLIPR assay; type: cell-based
Summary of the method: (§1)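 H9c2 cells seeded at 1 × 10^5 cells/well and grown to confluency. Switched to HBSS with 20 mM HEPES and loaded with blue membrane-potential dye for 30 min at 37 °C. Compounds freshly prepared in HBSS/HEPES were added and fluorescence was read on FLIPR. ΔF/F0 taken as peak change over initial intensity. Means ± SD, three independent experiments.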

[5] = tested on: H9c2; assay: Increase in intracellular calcium levels in rat H9c2 at 80 uM after 30 to 430 secs by FLIPR assay; type: ADME, cell-based; settings: h9c2, 80 µM
Summary of the method: as §1, with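 “Medium replaced by” for “Switched to”, “HEPES, then” for “HEPES and”, “calcium-sensitive” for “blue membrane-potential”, “dye (Calcium 6 kit)” for “dye”, “2 h” for “30 min”, “peak amplitude” for “peak”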

[6] = tested on: H9c2; assay: Increase in intracellular calcium levels in rat H9c2 after 30 to 430 secs by FLIPR assay; type: ADME, cell-based
Summary of the method: as §1, with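 “Medium replaced by” for “Switched to”, “HEPES, then” for “HEPES and”, “calcium-sensitive” for “blue membrane-potential”, “dye (Calcium 6 kit)” for “dye”, “2 h” for “30 min”, “peak amplitude” for “peak”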

CCN1C[C@]2(COC)[C@H](O)C[C@H](OC)[C@@]34[C@@H]5C[C@@]6(O)[C@H](OC(=O)c7ccccc7)[C@@H]5[C@@](OC)([C@@H]([C@H](OC)[C@H]23)[C@H]14)[C@@H](O)[C@@H]6OC
IC50 [1]: 68.4 µM

CCN1C[C@]2(COC)CC[C@H](OC)[C@@]34[C@@H]5C[C@@]6(O)[C@H](OC(=O)c7ccccc7)[C@@H]5[C@](OC)([C@@H](O)[C@@H]6OC)[C@@H](C[C@H]23)[C@H]14
IC50 [1]: > 100 µM

CCN1C[C@]2(COC)CC[C@H](OC)[C@@]34[C@@H]5C[C@@H]6[C@@H](OC)[C@H](O)[C@@](OC)([C@H]5[C@H]6OC(=O)c5ccccc5)[C@@H](C[C@H]23)[C@H]14
IC50 [1]: > 100 µM

COC[C@]12CN(C)[C@H]3[C@@H]4[C@H](OC)[C@H]1[C@@]3([C@@H](OC)C[C@H]2O)[C@@H]1C[C@@]2(O)[C@H](OC(=O)c3ccccc3)[C@@H]1[C@]4(OC(=O)c1ccccc1)[C@@H](O)[C@@H]2OC
IC50 [1]: 12.9 µM

CCCCO[C@]12[C@H]3[C@@H](OC(=O)c4ccccc4)[C@](O)(C[C@H]3[C@@]34[C@@H](OC)C[C@@H](O)[C@@]5(COC)CN(C)[C@H]3[C@@H]1[C@H](OC)[C@H]54)[C@@H](OC)[C@@H]2O
Activity [2]: Toxic | Activity [3]: Toxic | IC50 [1]: 27 µM

COC[C@]12CN(C)[C@H]3[C@@H]4[C@H](OC)[C@H]1[C@@]3([C@@H](OC)C[C@H]2O)[C@]1(O)C[C@@]2(O)[C@H](OC(=O)c3ccccc3)[C@@H]1[C@]4(OC(=O)c1ccccc1)[C@@H](O)[C@@H]2OC
IC50 [1]: > 100 µM

CCCCO[C@]12[C@H]3[C@@H](OC(=O)c4ccccc4)[C@](O)(C[C@H]3[C@@]34[C@@H](OC)CC[C@@]5(COC)CN(CC)[C@H]3[C@@H]1[C@H](OC)[C@H]54)[C@@H](OC)[C@@H]2O
Activity [4]: Dose-dependent effect | Activity [5]: Toxic | Activity [2]: Toxic | Activity [3]: Toxic | IC50 [1]: 19.2 µM

COC[C@@]12CC[C@H](OC)[C@@]34[C@@H]5C[C@@]6(O)[C@H](OC(=O)c7ccccc7)[C@@H]5[C@@](OC(=O)c5ccccc5)([C@@H]([C@H](OC)[C@H]13)[C@@H]4N(C)C2)[C@@H](O)[C@@H]6OC
IC50 [1]: 44.3 µM

C=C1[C@@H](O)[C@@]23C[C@H]4[C@@H]5[C@@]6(C)CCC[C@@]57[C@@H]2C[C@@H]1[C@H](O)[C@@H]3[C@H]7N4[C@H]6O
IC50 [1]: > 100 µM

CCCCO[C@]12[C@H]3[C@@H](OC(=O)c4ccccc4)[C@](O)(C[C@H]3[C@@]34[C@@H](OC)C[C@@H](O)[C@@]5(COC)CN(CC)[C@H]3[C@@H]1[C@H](OC)[C@H]54)[C@@H](OC)[C@@H]2O
Activity [4]: Dose-dependent effect | Activity [5]: Toxic | IC50 [1]: 21.2 µM

COC[C@@]12CC[C@H](OC)[C@@]34[C@@H]5C[C@@]6(O)[C@H](OC(=O)c7ccccc7)[C@@H]5[C@@](OC(C)=O)([C@@H]([C@H](OC)[C@H]13)[C@@H]4N(C)C2)[C@@H](O)[C@@H]6OC
Activity [6]: Toxic | Activity [2]: Toxic | Activity [3]: Non-Toxic

CCN1C[C@]2(COC)CC[C@H](OC)[C@@]34[C@@H]5C[C@@]6(O)[C@H](OC(=O)c7ccccc7)[C@@H]5[C@@](OC)([C@@H]([C@H](OC)[C@H]23)[C@H]14)[C@@H](O)[C@@H]6OC
IC50 [1]: 95.6 µM

CCN1C[C@]2(COC)[C@H](O)C[C@H](OC)[C@]34[C@@H]1[C@H]([C@H](OC)[C@H]23)[C@]1(OC(=O)c2ccccc2)[C@H]2[C@@H](OC(=O)c3ccccc3)[C@](O)(C[C@]24O)[C@@H](OC)[C@@H]1O
IC50 [1]: > 100 µM

COC[C@]12CN(C)[C@H]3[C@@H]4[C@H](OC)[C@H]1[C@@]3([C@@H](OC)C[C@H]2O)[C@@H]1C[C@@]2(O)[C@H](OC(=O)c3ccccc3)[C@@H]1[C@]4(OC(C)=O)[C@@H](O)[C@@H]2OC
Activity [6]: Toxic | Activity [2]: Toxic | Activity [3]: Non-Toxic

C=C1[C@@H](O)[C@@]23C[C@H]4[C@@H]5[C@@]6(C)CCC[C@@]57[C@@H]2C[C@@H]1[C@H](OC(C)=O)[C@@H]3[C@H]7N4[C@H]6O
IC50 [1]: > 100 µM
